Measurements: paper PMC5515376 (Nature, 2016)
Entries after “also recorded” stand apart in the source; their conditions may differ. Read-outs that look alike come from different tables or passages of the source.

Experiments:
[1] = Pharmacokinetics in P. falciparum 3D7^HLH/BRD-infected NSG mice; assay type: in vivo, mouse; conditions: for AUC: huRBC NSG mice; for AUC0-inf / Cmax / MRT0-inf / Tmax / AUC0-t: infected NSG mice; for AUC0-t: t = 24 h
[2] = system: P. berghei (ANKA GFP-luc); assay: In vivo P. berghei transmission-stage assay; design: species or system Plasmodium berghei; conditions: for Compound remaining in the circulation (plasma concentration): P. berghei-infected CD-1 mice
[3] = system: P. berghei (ANKA GFP-luc) sporozoites; assay: In vivo P. berghei causal prophylaxis assay; design: species or system Plasmodium berghei; conditions: CD-1 mice
[4] = system: P. falciparum (NF54) stage V gametocytes; assay: P. falciparum standard membrane feeding assay; assay type: cell-based, Plasmodium falciparum
[5] = system: P. falciparum 3D7^HLH/BRD; assay: In vivo P. falciparum transmission-stage assay; design: species or system Plasmodium falciparum; conditions: huRBC NSG mice; single oral 12.5 mg kg^−1; 7 days after treatment
Solubility assay in PBS = assay type: physicochemical; conditions: PBS pH 7.4 with 1% DMSO
Outline: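 Compound was prepared at 100 µM in triplicate, both in 100% DMSO and in PBS pH 7.4 with 1% DMSO. Samples were shaken at 750 r.p.m. for 18 h at room temperature. Analysis was by UPLC–MS with single-ion detection. PBS response was fitted to a two-point calibration built from the DMSO samples.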

HepG2 cell line = assay: Mammalian cell cytotoxicity assay; assay type: cell-based, human; conditions: read-out: HepG2 CC50; 72 h
Outline: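 HepG2, A549 or HEK293 cells were grown in DMEM with 10% FBS and 1% antibiotic–antimycotic and tested mycoplasma-free. Cells (1 × 10^6) were seeded one day before treatment. They were exposed to ascending compound doses for 72 h, and viability was read by CellTiter-Glo.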

[6] = system: Salmonella typhimurium strains TA100, TA1535, TA98, TA1537 and Escherichia coli strain WP2uvrA; assay: Ames test; conditions: in the presence or absence of S9 mix
[7] = system: P. falciparum 3D7^HLH/BRD blood-stage parasites; assay: In vivo P. falciparum blood-stage assay; design: species or system Plasmodium falciparum; conditions: huRBC NSG mice
hERG channel = hERG channel (Homo sapiens, UniProt Q12809); assay: hERG channel inhibition assay; assay type: cell-based; conditions: read-out: hERG IC50; IKr
Sequence of hERG channel (Q12809 whole entry): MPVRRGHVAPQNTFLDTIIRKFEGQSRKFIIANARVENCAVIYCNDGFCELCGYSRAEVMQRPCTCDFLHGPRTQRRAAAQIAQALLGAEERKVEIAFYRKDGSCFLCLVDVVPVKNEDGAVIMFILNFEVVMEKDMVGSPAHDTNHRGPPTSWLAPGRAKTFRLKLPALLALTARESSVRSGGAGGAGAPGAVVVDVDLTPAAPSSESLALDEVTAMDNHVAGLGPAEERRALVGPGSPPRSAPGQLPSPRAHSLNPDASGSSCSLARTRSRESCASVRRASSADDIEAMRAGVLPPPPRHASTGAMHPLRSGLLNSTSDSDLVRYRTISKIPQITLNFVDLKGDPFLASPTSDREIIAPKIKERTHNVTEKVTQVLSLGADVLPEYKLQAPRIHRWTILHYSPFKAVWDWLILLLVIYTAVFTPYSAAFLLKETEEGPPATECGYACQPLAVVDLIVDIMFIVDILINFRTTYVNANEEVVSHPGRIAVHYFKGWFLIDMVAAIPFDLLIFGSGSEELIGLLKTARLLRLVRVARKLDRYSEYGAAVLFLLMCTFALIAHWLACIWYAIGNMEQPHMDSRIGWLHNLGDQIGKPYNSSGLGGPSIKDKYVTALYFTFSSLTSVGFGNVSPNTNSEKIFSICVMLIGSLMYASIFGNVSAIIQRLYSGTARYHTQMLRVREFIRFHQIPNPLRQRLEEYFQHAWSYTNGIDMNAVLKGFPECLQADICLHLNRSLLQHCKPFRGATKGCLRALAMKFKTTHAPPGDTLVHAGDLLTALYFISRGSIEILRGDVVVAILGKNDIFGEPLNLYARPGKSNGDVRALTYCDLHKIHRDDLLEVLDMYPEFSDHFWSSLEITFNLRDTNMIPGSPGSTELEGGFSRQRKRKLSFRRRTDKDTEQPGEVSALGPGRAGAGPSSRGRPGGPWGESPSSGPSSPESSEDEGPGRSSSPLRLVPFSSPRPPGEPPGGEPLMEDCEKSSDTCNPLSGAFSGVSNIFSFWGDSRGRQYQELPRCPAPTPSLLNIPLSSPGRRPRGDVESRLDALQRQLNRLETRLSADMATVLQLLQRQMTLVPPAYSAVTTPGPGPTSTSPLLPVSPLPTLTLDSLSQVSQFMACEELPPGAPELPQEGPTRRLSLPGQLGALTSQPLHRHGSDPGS
Outline: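 hERG current was measured in hERG-expressing cell lines by automated patch clamp (QPatch-HTX).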

[8] = system: P. falciparum (NF54) liver stage; assay: In vitro P. falciparum liver-stage assay; assay type: cell-based, Plasmodium falciparum
[9] = Metabolic stability assay, mouse liver microsomes; assay type: in vitro ADME
Outline: (§1)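 Liver microsomes (0.2 mg ml−1) were incubated with compound (0.5 and 5 µM) plus NADPH for 0, 10 and 90 min. Human microsomes or mouse CD-1 microsomes were used, as named in each line. Compound depletion was measured by LC–MS/MS and used to estimate Km, Vmax and half-life.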

[10] = system: P. berghei (ANKA) liver stage; assay: In vitro P. berghei liver-stage assay; assay type: cell-based, Plasmodium berghei; conditions: P. berghei (ANKA), Liver stage
Outline: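 HepG2 cells (~17,500 per well, in duplicate) were cultured 18–24 h, then the medium was exchanged and compound added. After 1 h, 4,000 P. berghei ANKA GFP–luc sporozoites per well were added, freshly dissected from A. stephensi mosquitoes. Plates were spun 10 min at 1,000 r.p.m. and incubated 48 h at 37 °C. Parasite load was read by Bright-Glo luminescence.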

P. falciparum Dd2 [11] = assay type: cell-based, Plasmodium falciparum; conditions: Dd2 cultures, inocula 10^5 to 10^9, 20 nM (EC90), 60 days
[12] = system: P. berghei (ANKA GFP-luc) blood-stage parasites; assay: In vivo P. berghei blood-stage assay; design: species or system Plasmodium berghei; conditions: CD-1 mice
[13] = Metabolic stability assay, human liver microsomes; assay type: in vitro ADME
Outline: as §1

[14] = system: P. falciparum (NF54HT-GFP-luc) sporozoites; assay: In vivo P. falciparum liver-stage assay; design: species or system Plasmodium falciparum
[15] = Plasma protein binding assay; assay type: in vitro ADME
Outline: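 Binding was measured by equilibrium dialysis in a RED device. Compound at 5 µM, in duplicate, was placed in mouse plasma (0.95% acetonitrile, 0.05% DMSO) against PBS pH 7.4. Incubation was 5 h at 37 °C with 350 r.p.m. orbital shaking. Both sides were analysed by UPLC–MS with single-ion detection.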

P. falciparum Dd2 [16] = assay: In vitro P. falciparum blood-stage growth inhibition assay; assay type: cell-based, Plasmodium falciparum
[17] = system: P. falciparum 3D7 stage IV–V gametocytes; assay: In vitro transmission-blocking assay; assay type: cell-based, Plasmodium falciparum; conditions: P. falciparum (3D7), Gametocyte (IV-V)
Outline: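 3D7 cultures were treated 3 days with 50 mM N-acetyl-D-glucosamine to remove asexual parasites. Stage IV–V gametocytes were then isolated on a discontinuous Percoll gradient. Gametocytes (1.0 × 10^5 per well) were incubated with compound for 72 h. Viability was measured by CellTiter-Glo luminescence.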

## COc1ccc(NC(=O)N2CCCCN3[C@H](CN(C)C)[C@H](c4ccc(C#Cc5ccccc5)cc4)[C@@H]3C2)cc1 [BRD7929]
[1]; 6.25 mg kg^−1 single oral dose
  AUC: 15.7 µM·h
[1]; 12.5 mg kg^−1 single oral dose (single-dose cure)
  AUC: 31.4 µM·h
[1]; 25 mg kg^−1 single oral dose
  AUC: 62.8 µM·h
[1]; 50 mg kg^−1 single oral dose
  AUC: 125.6 µM·h
[1]; PO (3) mg/kg
  AUC0-inf: 7.2 µM·h
  Cmax: 210 nM
  MRT0-inf: 35.4 h
  Tmax: 12 h
  AUC0-t: 6.4 ^¶ µM*hr
[1]; PO (9) mg/kg
  AUC0-inf: 22.6 µM·h
  Cmax: 600 nM
  MRT0-inf: 37.8 h
  Tmax: 12 h
  AUC0-t: 19.7 ^¶ µM*hr
[2]; CD-1 mice, single oral 5 or 20 mg kg^−1, 2 days before mosquito feeding
  Oocysts in mosquito midguts: No oocysts were detected
[2]; oral 25 mg kg^−1, 1 day after treatment
  Compound remaining in the circulation (plasma concentration): 896.5 ng/mL
[2]; oral 25 mg kg^−1, 4 days after treatment
  Compound remaining in the circulation (plasma concentration): 170.5 ng/mL
[2]; oral 25 mg kg^−1, 10 days after treatment
  Compound remaining in the circulation (plasma concentration): 8.6 ng/mL
[2]; oral 1.25 mg kg^−1 and 0.31 mg kg^−1, 2 days before feeding mosquitoes
  Transmission: reduced transmission activity
[2]; oral 5 mg kg^−1, 2 days before feeding mosquitoes
  Transmission: complete blocking of transmission
[2]; oral 25 mg kg^−1, blood feeding 1, 4 or 10 days after treatment
  Oocysts in mosquito midguts: No oocysts were found
[3]; single dose of 5 or 25 mg kg^−1
  Mice developing blood-stage parasitaemia within a 30-day period: none
[3]; P. berghei liver-stage model
  Lowest single oral dose with no recrudescence: 5 mg/kg
[4]; read-out: EC50, standard membrane-feeding assay, direct (D), single drug concentration (10 µM) immediately before blood feeding
  EC50: < 10000 nM
[4]; read-out: EC50, standard membrane-feeding assay, indirect (ID), parasites treated 24 h before mosquito feeding
  EC50: 270 nM
[5]
  Transcription of asexual marker SBP1 (qRT-PCR): decreased to undetectable levels
  Transcription of mature gametocyte marker Pfs25 (qRT-PCR): decreased to undetectable levels
Solubility assay in PBS
  PBS solubility: 15 µM
HepG2 cell line
  CC50: 9000 nM
[6]
  Mutagenicity (Ames test): non-mutagenic
[7]; P. falciparum 3D7^HLH/BRD
  Lowest single oral dose with no recrudescence: 12.5 mg/kg
[7]; single dose 6.25 mg kg^−1
  Rate of the loss of bioluminescence: slower
[7]; single dose 25 mg kg^−1 and 50 mg kg^−1
  Change in parasite-associated bioluminescence: rapid decrease
hERG channel
  IC50: 2100 nM
[8]
  EC50: 340 nM
[9]
  Mouse Clint: 21 µL/min/mg
[10]
  EC50: 162 nM
P. falciparum Dd2 [11]
  Recrudescence / resistance under constant drug pressure: No recrudescence
[12]; single 25 mg kg^−1 oral dose
  Cure of the infected animals: 100%
[12]; single oral 25 mg kg^−1 or 50 mg kg^−1 dose
  Parasite status up to 30-day end-point (bioluminescent imaging): parasite-free
[12]; single oral dose of 12.5 mg kg^−1, n = 4
  Animals showing recrudescence at 6 days after treatment: One in four animals
[12]; P. berghei
  Lowest single oral dose achieving sterile cure: 25 mg/kg
[13]
  Human Clint: 31 µL/min/mg
[14]; blood 7 days after inoculation, 40 amplification cycles
  Ct value, P. falciparum UCE qRT-PCR: 40
[14]; blood 7 days after inoculation, single 10 mg kg^−1 oral dose
  Blood-stage marker (P. falciparum UCE transcript) by qRT-PCR: no amplification of the marker was detected; also recorded: not detected
[14]; huHep FRG knockout mice, single 10 mg kg^−1 oral dose 1 day after inoculation
  Liver-stage-associated bioluminescence signal: No increase in bioluminescence intensity level; also recorded: no increase in bioluminescence signals
[15]
  Mouse Plasma protein binding: 99.9%
P. falciparum Dd2 [16]; read-out: Pf, Dd2 EC50, blood stage
  EC50: 9 nM
P. falciparum Dd2 [16]; read-out: PfDd2 EC50, asexual blood-stage parasites (Dd2), SAR table
  EC50: 9 nM
P. falciparum Dd2 [16]; strain Dd2
  EC90: 20 nM
[17]
  EC50: 160 nM
